Measurements published in ChEMBL document CHEMBL1255335 (Antimicrob Agents Chemother, 2008).
Changes are numbered by the printed parent chain. Converted amounts (≈) assume the structure as drawn.

B1: Beta-lactamase SHV-1 (Klebsiella pneumoniae), P0AD64 (protein)
chain: MRYIRLCIISLLATLPLAVHASPQPLEQIKLSESQLSGRVGMIEMDLASGRTLTAWRADERFPMMSTFKVVLCGAVLARVDAGDEQLERKIHYRQQDLVDYSPVSEKHLADGMTVGELCAAAITMSDNSAANLLLATVGGPAGLTAFLRQIGDNVTRLDRWETELNEALPGDARDTTTPASMAATLRKLLTSQRLSARSQRQLLQWMVDDRVAGPLIRSVLPAGWFIADKTGAGERGARGIVALLGPNNKAERIVVIYLRDTPASMAERNQQIAGIGAALIEHWQR
B2: Beta-lactamase SHV-72 (Klebsiella pneumoniae), A0ZX81 (protein)
chain: B1 chain with I4F, A142V, K230R

Columns and labels:
Escherichia coli [1] = experiment: Antibacterial activity against Escherichia coli DH5alpha with deltaampC by agar dilution method; assay type: functional
Escherichia coli [2] = experiment: Antibacterial activity against Escherichia coli DH5alpha expressing Klebsiella pneumoniae beta-lactamase SHV-1 by agar dilution method; assay type: functional
Escherichia coli [3] = experiment: Antibacterial activity against Escherichia coli DH5alpha expressing Klebsiella pneumoniae beta-lactamase SHV-72 by agar dilution method; assay type: functional
Klebsiella pneumoniae [4] = experiment: Antibacterial activity against Klebsiella pneumoniae INSRA1229 harboring SHV-72 Ile8Phe, Ala146Val, and Lys234Arg mutations by agar dilution method
Escherichia coli [5] = experiment: Antibacterial activity against Escherichia coli DH5alpha with deltaampC by agar dilution method in presence of 2 ug/ml clavulanic acid; assay type: functional
Escherichia coli [6] = experiment: Antibacterial activity against Escherichia coli DH5alpha expressing Klebsiella pneumoniae beta-lactamase SHV-1 by agar dilution method in presence of 2 ug/ml clavulanic acid; assay type: functional
Escherichia coli [7] = experiment: Antibacterial activity against Escherichia coli DH5alpha expressing Klebsiella pneumoniae beta-lactamase SHV-72 by agar dilution method in presence of 2 ug/ml clavulanic acid; assay type: functional
Klebsiella pneumoniae [8] = experiment: Antibacterial activity against Klebsiella pneumoniae INSRA1229 harboring SHV-72 Ile8Phe, Ala146Val, and Lys234Arg mutations by agar dilution method in presence of 2 ug/ml clavulanic acid; assay type: functional
Escherichia coli [9] = experiment: Antibacterial activity against Escherichia coli DH5alpha with deltaampC by agar dilution method in presence of 4 ug/ml Tazobactam; assay type: functional
Escherichia coli [10] = experiment: Antibacterial activity against Escherichia coli DH5alpha expressing Klebsiella pneumoniae beta-lactamase SHV-1 by agar dilution method in presence of 4 ug/ml Tazobactam; assay type: functional
Escherichia coli [11] = experiment: Antibacterial activity against Escherichia coli DH5alpha expressing Klebsiella pneumoniae beta-lactamase SHV-72 by agar dilution method in presence of 4 ug/ml Tazobactam; assay type: functional
Klebsiella pneumoniae [12] = experiment: Antibacterial activity against Klebsiella pneumoniae INSRA1229 harboring SHV-72 Ile8Phe, Ala146Val, and Lys234Arg mutations in presence of 4 ug/ml Tazobactam; assay type: functional
[13] = substrate: CC1(C)S[C@@H]2[C@H](NC(=O)Cc3ccccc3)C(=O)N2[C@H]1C(=O)O; experiment: (§1) Activity of Klebsiella pneumoniae Beta-Lactamase SHV-1
Procedure, shortened: (§2)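 SHV-1 or SHV-72 came from E. coli DH5α ΔampC clones grown 18 h at 37°C. Enzymes were purified by ion exchange then gel filtration, with protein measured by BCA. Km and kcat were measured by pH-stat microacidimetry, fitting complete hydrolysis time courses by nonlinear least squares, three determinations per substrate.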

[14] = substrate: CC1(C)S[C@@H]2[C@H](NC(=O)[C@H](C(=O)O)c3ccsc3)C(=O)N2[C@H]1C(=O)O; experiment: as §1; procedure, shortened: as §2
[15] = substrate: CC1(C)S[C@@H]2[C@H](NC(=O)Cc3ccccc3)C(=O)N2[C@H]1C(=O)O; experiment: (§3) Ratio of Kcat to Km for Klebsiella pneumoniae Beta-Lactamase SHV-1
Procedure, shortened: (§4)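 kcat/Km came from Km and kcat of purified enzyme, which was expressed in E. coli DH5α ΔampC and purified by ion exchange then gel filtration. Both constants were measured by computerized pH-stat microacidimetry, with complete hydrolysis progress curves fitted by nonlinear least-squares regression. Each substrate was run three times.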

[16] = substrate: CC1(C)S[C@@H]2[C@H](NC(=O)[C@H](C(=O)O)c3ccsc3)C(=O)N2[C@H]1C(=O)O; experiment: as §3; procedure, shortened: as §4
[17] = substrate: CCN1CCN(C(=O)N[C@@H](C(=O)N[C@@H]2C(=O)N3[C@@H]2SC(C)(C)[C@@H]3C(=O)O)c2ccccc2)C(=O)C1=O; experiment: as §3; procedure, shortened: as §4
[18] = substrate: CC(=O)OCC1=C(C(=O)O)N2C(=O)[C@@H](NC(=O)Cc3cccs3)[C@H]2SC1; experiment: (§5) Activity of Klebsiella pneumoniae Beta-Lactamase SHV-72; procedure, shortened: as §2
[19] = substrate: CC(C)(O/N=C(\C(=O)N[C@@H]1C(=O)N2C(C(=O)[O-])=C(C[n+]3ccccc3)CS[C@H]12)c1csc(N)n1)C(=O)O; experiment: as §5; procedure, shortened: as §2
[20] = substrate: CC1(C)S[C@@H]2[C@H](NC(=O)Cc3ccccc3)C(=O)N2[C@H]1C(=O)O; experiment: as §5; procedure, shortened: as §2
[21] = substrate: CC1(C)S[C@@H]2[C@H](NC(=O)[C@H](C(=O)O)c3ccsc3)C(=O)N2[C@H]1C(=O)O; experiment: as §5; procedure, shortened: as §2
[22] = substrate: CC1(C)S[C@@H]2[C@H](NC(=O)[C@H](N)c3ccc(O)cc3)C(=O)N2[C@H]1C(=O)O; experiment: as §5; procedure, shortened: as §2
[23] = substrate: CCN1CCN(C(=O)N[C@@H](C(=O)N[C@@H]2C(=O)N3[C@@H]2SC(C)(C)[C@@H]3C(=O)O)c2ccccc2)C(=O)C1=O; experiment: as §5; procedure, shortened: as §2
[24] = substrate: CO/N=C(\C(=O)N[C@@H]1C(=O)N2C(C(=O)O)=C(COC(C)=O)CS[C@H]12)c1csc(N)n1; experiment: as §5; procedure, shortened: as §2
[25] = substrate: CC(=O)OCC1=C(C(=O)O)N2C(=O)[C@@H](NC(=O)Cc3cccs3)[C@H]2SC1; experiment: (§6) Ratio of Kcat to Km for Klebsiella pneumoniae Beta-Lactamase SHV-72; procedure, shortened: as §4
[26] = substrate: CC1(C)S[C@@H]2[C@H](NC(=O)Cc3ccccc3)C(=O)N2[C@H]1C(=O)O; experiment: as §6; procedure, shortened: as §4
[27] = substrate: CC1(C)S[C@@H]2[C@H](NC(=O)[C@H](C(=O)O)c3ccsc3)C(=O)N2[C@H]1C(=O)O; experiment: as §6; procedure, shortened: as §4
[28] = substrate: CC1(C)S[C@@H]2[C@H](NC(=O)[C@H](N)c3ccc(O)cc3)C(=O)N2[C@H]1C(=O)O; experiment: as §6; procedure, shortened: as §4
[29] = substrate: CCN1CCN(C(=O)N[C@@H](C(=O)N[C@@H]2C(=O)N3[C@@H]2SC(C)(C)[C@@H]3C(=O)O)c2ccccc2)C(=O)C1=O; experiment: as §6; procedure, shortened: as §4
[30] = Escherichia coli, DH5alpha, read-out: MIC

Molecule | MIC (Escherichia coli [1]) | MIC (Escherichia coli [2]) | MIC (Escherichia coli [3]; [30]) | MIC (Klebsiella pneumoniae [4]) | further results
CO/N=C(\C(=O)N[C@@H]1C(=O)N2C(C(=O)[O-])=C(C[N+]3(C)CCCC3)CS[C@H]12)c1csc(N)n1 | 0.03 µg/mL (≈ 0.0624 µM) | 0.03 µg/mL (≈ 0.0624 µM) | 0.03 µg/mL (≈ 0.0624 µM) | 0.03 µg/mL (≈ 0.0624 µM) | 
CCN1CCN(C(=O)N[C@@H](C(=O)N[C@@H]2C(=O)N3C(C(=O)O)=C(CSc4nnnn4C)CS[C@H]23)c2ccc(O)cc2)C(=O)C1=O [CEFOPERAZONE] | ≤ 0.25 µg/mL | 4 µg/mL (≈ 6.2 µM) | ≤ 0.25 µg/mL | 2 µg/mL (≈ 3.1 µM) | 
GENTAMICIN | < 0.125 µg/mL | 0.25 µg/mL |  |  | MIC (Escherichia coli [3]): 0.25 µg/mL
CC1(C)S[C@@H]2[C@H](/N=C/N3CCCCCC3)C(=O)N2[C@H]1C(=O)O [AMDINOCILLIN] | 0.125 µg/mL (≈ 0.384 µM) | 0.5 µg/mL (≈ 1.54 µM) | 0.25 µg/mL (≈ 0.768 µM) | 0.25 µg/mL (≈ 0.768 µM) | 
CC(C)(O/N=C(\C(=O)N[C@@H]1C(=O)N2C(C(=O)[O-])=C(C[n+]3ccccc3)CS[C@H]12)c1csc(N)n1)C(=O)O [CEFTAZIDIME] | 0.25 µg/mL (≈ 0.457 µM) | 0.5 µg/mL (≈ 0.915 µM) | 0.25 µg/mL (≈ 0.457 µM) |  | MIC (Escherichia coli [5]): 0.125 µg/mL; MIC (Escherichia coli [6]): 0.25 µg/mL; MIC (Escherichia coli [7]): 0.25 µg/mL
CO/N=C(\C(=O)N[C@@H]1C(=O)N2C(C(=O)O)=C(COC(N)=O)CS[C@H]12)c1ccco1 [CEFUROXIME] | 4 µg/mL (≈ 9.43 µM) | 4 µg/mL (≈ 9.43 µM) | 8 µg/mL (≈ 18.9 µM) | 2 µg/mL (≈ 4.71 µM) | 
CO/N=C(\C(=O)N[C@@H]1C(=O)N2C(C(=O)O)=C(COC(C)=O)CS[C@H]12)c1csc(N)n1 [CEFOTAXIME] | 0.06 µg/mL (≈ 0.132 µM) | 0.06 µg/mL (≈ 0.132 µM) | 0.06 µg/mL (≈ 0.132 µM) | 0.125 µg/mL (≈ 0.274 µM) | MIC (Escherichia coli [5]): 0.06 µg/mL; MIC (Escherichia coli [6]): 0.06 µg/mL; MIC (Escherichia coli [7]): 0.06 µg/mL; MIC (Klebsiella pneumoniae [8]): 0.06 µg/mL
CCN1CCN(C(=O)N[C@@H](C(=O)N[C@@H]2C(=O)N3[C@@H]2SC(C)(C)[C@@H]3C(=O)O)c2ccccc2)C(=O)C1=O [PIPERACILLIN] | 2 µg/mL (≈ 3.86 µM) | 64 µg/mL (≈ 124 µM) | 4 µg/mL (≈ 7.73 µM) | 32 µg/mL (≈ 61.8 µM) | MIC (Escherichia coli [9]): 2 µM; MIC (Escherichia coli [10]): 2 µM; MIC (Escherichia coli [11]): 2 µM; MIC (Klebsiella pneumoniae [12]): 2 µM
CC1(C)S[C@@H]2[C@H](NC(=O)[C@H](N)c3ccc(O)cc3)C(=O)N2[C@H]1C(=O)O [AMOXICILLIN] | 8 µg/mL (≈ 21.9 µM) | 2050 µg/mL (≈ 5600 µM) | 512 µg/mL (≈ 1400 µM) | 2050 µg/mL (≈ 5600 µM) | MIC (Escherichia coli [5]): 8 µM; MIC (Escherichia coli [6]): 8 µM; MIC (Escherichia coli [7]): 64 µM; MIC (Klebsiella pneumoniae [8]): 64 µM
CC(=O)OCC1=C(C(=O)O)N2C(=O)[C@@H](NC(=O)Cc3cccs3)[C@H]2SC1 [CEPHALOTHIN] | 8 µg/mL (≈ 20.2 µM) | 16 µg/mL (≈ 40.4 µM) | 4 µg/mL (≈ 10.1 µM) | 8 µg/mL (≈ 20.2 µM) | 
O=C(O)c1cn(C2CC2)c2cc(N3CCNCC3)c(F)cc2c1=O [CIPROFLOXACIN] | ≤ 0.125 µg/mL | ≤ 0.125 µg/mL | ≤ 0.125 µg/mL | ≤ 0.125 µg/mL | 
COc1cc(Cc2cnc(N)nc2N)cc(OC)c1OC [TRIMETHOPRIM] | ≤ 0.125 µg/mL | ≤ 0.125 µg/mL | ≤ 0.125 µg/mL | 0.5 µg/mL (≈ 1.72 µM) | 
CO[C@@]1(NC(=O)Cc2cccs2)C(=O)N2C(C(=O)O)=C(COC(N)=O)CS[C@@H]21 [CEFOXITIN] | 4 µg/mL (≈ 9.36 µM) | 8 µg/mL (≈ 18.7 µM) | 8 µg/mL (≈ 18.7 µM) | 4 µg/mL (≈ 9.36 µM) | 
CC1(C)S[C@@H]2[C@H](NC(=O)[C@H](C(=O)O)c3ccsc3)C(=O)N2[C@H]1C(=O)O [TICARCILLIN] | 4 µg/mL (≈ 10.4 µM) | 1020 µg/mL (≈ 2660 µM) | 8 µg/mL (≈ 20.8 µM) | 512 µg/mL (≈ 1330 µM) | 
C[C@@H](O)[C@H]1C(=O)N2C(C(=O)O)=C(SCCNC=N)C[C@H]12 [IMIPENEM ANHYDROUS] |  |  |  | 0.125 µg/mL (≈ 0.418 µM) | 
CO/N=C(\C(=O)N[C@@H]1C(=O)N2C(C(=O)O)=C(CSc3nc(=O)c(O)nn3C)CS[C@H]12)c1csc(N)n1 [CEFTRIAXONE] | 0.03 µg/mL (≈ 0.0541 µM) | 0.03 µg/mL (≈ 0.0541 µM) | 0.03 µg/mL (≈ 0.0541 µM) | 0.03 µg/mL (≈ 0.0541 µM) | MIC (Escherichia coli [5]): 0.06 µg/mL; MIC (Escherichia coli [6]): 0.03 µg/mL; MIC (Escherichia coli [3]): 0.03 µg/mL (≈ 0.0541 µM); MIC (Klebsiella pneumoniae [8]): ≤ 0.015 µg/mL
B1 |  |  |  |  | kcat [13]: 1940 s⁻¹; Km [14]: 11 µM; kcat/Km [15]: 8.42e+07 M⁻¹ s⁻¹; kcat/Km [16]: 2e+07 M⁻¹ s⁻¹; kcat/Km [17]: 6.21e+07 M⁻¹ s⁻¹
B2 |  |  |  |  | Km [18]: 141 µM; kcat [18]: 38 s⁻¹; kcat [19]: < 0.1 s⁻¹; Km [20]: 19 µM; kcat [20]: 5440 s⁻¹; Km [21]: 36 µM; kcat [21]: 1280 s⁻¹; Km [22]: 26 µM; kcat [22]: 5880 s⁻¹; Km [23]: 43 µM; kcat [23]: 1920 s⁻¹; kcat [24]: < 0.1 s⁻¹; kcat/Km [25]: 300000 M⁻¹ s⁻¹; kcat/Km [26]: 2.86e+08 M⁻¹ s⁻¹; kcat/Km [27]: 3.55e+07 M⁻¹ s⁻¹; kcat/Km [28]: 2.26e+08 M⁻¹ s⁻¹; kcat/Km [29]: 4.46e+07 M⁻¹ s⁻¹
